Yeast lifespan up = extends the lifespan of yeast; 0.68% of 130,000 active; inhibition of the nicotinamide effect, % at 10 µM; S. cerevisiae growth with nicotinamide, OD615; deaD strain in restrictive glucose medium;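 active = inhibition above a set limit, placed 3 SD over the median of all compounds, cut at about 26% in these data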
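System: DeaD-strain S. cerevisiae / Buffer or medium: CSMM-D, restrictive glucose (dextrose) synthetic minimal medium / Probe or stimulus: nicotinamide, 1.5 mM, co-present with compound / Compound: one concentration, 10 µM, DMSO 0.25% / Incubation: 48 h compound exposure at 30 °C, humidified / Technique: optical density (absorbance) at 615 nm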
RAM inhibit = yeast RAM network inhibition. 1.8% of 190,000 active. S. cerevisiae dse1pr::URA3 reporter, 5-FOA growth OD615, 2 d; analog-sensitive cbk1-as2 kinase mutant strain. inhibition, % at 50 µM;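 active = inhibition above a set limit, 3 SD over mean compound inhibition, cut at about 8.4% in these data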;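 also: inhibition rescues growth on 5-FOA so higher OD means more RAM inhibition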
WT yeast gro inh = growth inhibition of WT yeast, mitochondrial fusion screen; mitochondrial fusion phenotypic screen, WT strain; inhibition, % at 10 µM; 2.1% of 190,000 active; AID 1362; in the data active = inhibition above about 58%; tested in S. cerevisiae
Yeast growth inh = chemicals that inhibit yeast BB579 growth in restrictive medium (lifespan-shortening candidates); inhibition, % at 10 µM; S. cerevisiae BB579 growth, OD615, 48 h; AID 804; 0.51% of 140,000 active;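 active = inhibition above a set limit, 3 SD over the mean compound inhibition, cut at about 44% in these data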
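Assay system – yeast BB579 (DeaD) · Dosing – single compound dose of 10 µM, 0.25% DMSO final · Detection – OD615 turbidity measurement · Buffer or medium – CSMM-D restrictive synthetic medium containing dextrose (glucose) · Benchmarks – positive control amphotericin B 10 µg/mL · Incubation – 48 h exposure, 30 °C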
Numbers stand for hits; . = inactive; / = no result shown. This is a sample that favours compounds with a hit; in the whole collection about 4.3% have one here.

SMILES	Yeast lifespan up	RAM inhibit	WT yeast gro inh	Yeast growth inh
COc1ccc2[nH]c(C)c(CCN(Cc3cccs3)C(=S)Nc3ccccc3)c2c1	.	.	.	.
COc1cc(C2Nc3cccc4cccc(c34)N2)cc(OC)c1O	.	9.3	.	.
CC(=O)N1CCN(CCN=CC2=C(O)CC(c3cccs3)CC2=O)CC1 (centres undefined)	36	.	.	.
Cc1ccc(Cl)cc1NC(=S)N1CCC(c2ccccc2)C1 (centres undefined)	/	.	59	/
COC(=O)c1ccccc1NC(=O)c1ccc(COc2ccccc2)o1	.	9.6	.	.
COc1ccc(C(=O)C(CN2CCOCC2)c2ccccc2)cc1 (centres undefined)	61	.	.	.
CC([NH2+][O-])C(C)(C)NO (centres undefined)	.	.	.	.
[N-]=[N+]=CC(=O)C(Cc1ccccc1)N1C(=O)c2ccccc2C1=O (centres undefined)	33.6	.	.	.
Clc1ccc(CN2CCN(c3ncnc4scc(-c5cccs5)c34)CC2)cc1	.	.	60	.
Cc1ccc(-c2cc(-c3ccccc3Cl)[nH]n2)c(O)c1	.	.	69	92
O=C(CSc1nc2cc(Cl)ccc2c(=O)n1Cc1ccco1)Nc1ccc(S(=O)(=O)N2CCOCC2)cc1	.	9.1	.	.
CC12CC3CC(C)(C1)CC(C(=O)NC(=S)N1CCCCC1)(C3)C2	.	.	77	.
CC(=O)c1sc(NC(=O)C2(F)C(F)(F)C(F)(F)C(F)(F)C(F)(F)C2(F)F)nc1C	.	.	.	.
COc1ccc(NC(=S)N(CCc2c(C)[nH]c3ccc(C)cc23)Cc2cccs2)cc1	.	.	66	.
CCCCN(CC)CCNC(=O)c1nn(-c2ccc(OC)cc2)c(=O)c2c1c1ccccc1n2C	/	.	.	/
Cc1csc(N2CCCC2=O)n1	/	.	.	/
COc1ccc(NC(=S)N(CCc2c(C)[nH]c3ccc(C)cc23)Cc2ccco2)cc1	.	.	69	.
CCc1c(C)nc(SCC(=O)c2cccs2)c(C#N)c1C	.	.	86	.
COc1ccccc1OCCN1CSC(=S)N(C)C1	.	.	.	53
Cc1cc(-c2ccccc2)n2ncc(-c3ccccc3)c2n1	.	.	.	.
Cc1[nH]n(-c2ccccc2)c(=O)c1/C=N/NC(=O)c1cccc([N+](=O)[O-])c1	.	.	.	.
Cc1cc(OCC(=O)Nc2nnc(C3CC3)s2)ccc1[N+](=O)[O-]	/	.	.	/
CCOC(=O)c1c(NC(=O)c2ccccc2Br)sc2c1CCc1ccccc1-2	.	.	.	.
COC(=O)c1ccc(-n2c(C)cc(C(=O)CSc3cccc[n+]3[O-])c2C)cc1	/	.	.	/
Cn1c(N)c(C(=O)COC(=O)[C@H](Cc2ccccc2)N2C(=O)c3ccccc3C2=O)c(=O)n(C)c1=O	.	.	.	.
SMILES	Yeast lifespan up	RAM inhibit	WT yeast gro inh	Yeast growth inh
Cc1ccc(NC(=O)COC(=O)c2ccc(OCc3c(C)noc3C)cc2)cc1S(=O)(=O)N1CCOCC1	.	11	.	.
CCO[C@@H]1OC(C(=O)N2CCN(C)CC2)=C[C@H](c2coc3ccccc3c2=O)[C@H]1CCCO	/	.	.	/
Cc1ccc(C(=O)c2c(NC(=O)c3ccccc3C)sc(C)c2C)cc1	.	10	.	.
Cc1nn(CC(=O)Nc2ccc(Cl)c(S(=O)(=O)N(C)C)c2)c(C)c1[N+](=O)[O-]	.	.	.	.
COc1ccccc1/C=C\C=N\n1c(C2CCCCC2)n[nH]c1=S	.	.	70	.
CC(C)(C)c1cc(/C=N/O)cc(C(C)(C)C)c1O	.	.	80	.
CC(/C=C/c1ccco1)=N\NC(=O)CNc1cccc(C)c1	/	.	.	/
CN1CCN(C(=S)c2cn(Cc3ccccc3F)c3ccccc23)CC1	/	.	.	/
C=CCNC(=O)C1(c2ccccc2)CC1(Cl)Cl (centres undefined)	.	.	.	.
CC(C)(C)Sc1ccc(/C=N/O)cc1[N+](=O)[O-]	/	.	.	/
CCCCCOc1ccc(CSc2n[nH]c(C)n2)cc1	/	.	80	/
CC1CCCC(C)N1C(=O)Cn1c(SCC(=O)NCc2ccc3c(c2)OCO3)nc2ccccc21 (centres undefined)	.	8.9	.	.
CCCn1c2c(c(O)c(C(=O)Nc3ccc(OC)cc3)c1=O)CCCC2	.	9.2	.	.
Cc1ccc(CCNC(=O)CCc2nc3ccccc3[nH]2)cc1	.	.	.	.
CC1(C)CC(=O)c2cnc(NC(=O)CCc3ccccc3)nc2C1	.	.	.	.
CNC(=S)N(Cc1ccc(OC)cc1)C1CC(=O)N(c2ccc(OC)cc2)C1=O (centres undefined)	/	10	.	.
Cc1cc(C)c(S(=O)(=O)Nc2ccnc(-c3cccnc3)n2)c(C)c1	/	.	.	/
CN1CCC2(CC1)Nc1nc(SCc3ccc(Cl)cc3)nn1C1=C2CN(C)CC1	.	.	65.7	.
Cc1ccc(C(=S)NCS(=O)(=O)c2ccc(C)cc2)cc1	.	.	.	.
O=C1CC(c2cccc(Cl)c2)CC(O)=C1C=NCCCO (centres undefined)	.	.	.	.
CSc1ccc(C(=O)C2CCCN(S(=O)(=O)N(C)C)C2)cc1 (centres undefined)	/	10.2	.	/
COc1cccc(NC(=O)c2cc(OC)c(OC)c(OC)c2Br)c1	.	.	.	.
COc1cc(CC(C#N)(CO)c2nc3ccccc3[nH]2)ccc1OC(F)F (centres undefined)	.	.	.	.
Cc1cc(S(=O)(=O)Nc2ccc3ccccc3c2)c(C)s1	.	9.2	.	.
Cc1ccc(C(C)C)c(OCc2nn(CC(=O)c3ccc(OC(F)F)cc3)c3[n+]2CCCCC3)c1	/	.	.	/
SMILES	Yeast lifespan up	RAM inhibit	WT yeast gro inh	Yeast growth inh
O=C(/C=C/c1ccc2c(c1)OCO2)Nc1ccc(Cl)cn1	/	.	.	/
CN(c1ccc(O)cc1)c1nc(-c2cccs2)cs1	/	.	67	/
c1ccc(CC2CCN(c3nnnn3-c3ccccc3)CC2)cc1	.	.	61.5	.
C/C(=N\OCC(=O)NC12CC3CC(CC(C3)C1)C2)c1cc2ccccc2o1	.	.	66	.
CC(=O)N(C)c1ccc(NC(=S)NCC(C)C)cc1	/	.	.	/
O=C(CSc1ccc(-c2ccco2)nn1)c1ccccc1	.	.	.	.
COc1ccc(Nc2oc(COc3ccc(Cl)cc3)nc2C#N)cc1	.	.	.	.
Cc1ccc(Sc2ncccc2COC(=O)Nc2ccccc2)cc1	.	9.2	.	.
CCOC(=O)C1=C(C)NC(SCC(=O)OC)=C(C#N)C1c1ccc(C(=O)OC)cc1 (centres undefined)	.	11	.	.
Cc1ccc(Sc2ncccc2COC(=O)Nc2c(C)cccc2C)cc1	.	.	.	.
Cc1[nH]nc(N)c1N=Nc1ccc(Br)cc1	/	.	.	/
O=C(OCc1csc(-c2ccccc2)n1)c1ccc(O)cc1	/	.	.	/
COc1ccc(NC(=O)c2cc3n(n2)C(C(F)(F)F)CC(c2ccc4c(c2)OCO4)N3)cc1OC (centres undefined)	.	.	68	.
Cc1ccc(OCCCCn2cnc3ccccc32)cc1	/	.	65	/
